XiGFP reactiv = activators of X-chromosome reactivation in mouse fibroblasts. 360,000 tested, 0.055% active. XiGFP mouse fibroblasts, % GFP-positive cells imaging, 3 d; cells co-treated with 5-aza-dC sensitizer; scaled so ellipticine positive control = 100%. activation, % at 7.58 µM;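 active = mean normalized replicate activation at least 10% and every replicate at or above 10%; inconclusive = only one of the two criteria met; inactive = mean below 10% and not all replicates reach 10%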;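 also: 0% = median of on-plate neutral control wells and 100% = ellipticine 6 µM median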
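Assay system: SV40-immortalized XiGFP fibroblast cells, line 68-5-11; buffer or medium: DMEM plus 5-aza-dC sensitizer; compound: one concentration, pinned; timing: compounds 3 days, fix/stain 15 min at room temperature; benchmarks: positive control ellipticine, 6 µM final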
DENV2 CPE rescue = inhibitors of DENV2 cytopathic effect | DENV2-infected cells, cytopathic effect rescue, plate reader | AID 651640 | CPE inhibition, % at 9.99 µM | 350,000 tested, 1.7% active; in the data active = CPE inhibition above about 20%, passing the limit was not always enough; inconclusive = no clear call, values can overlap the other calls; tested in BHK-21 cells;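 also: 0% = median of neutral control wells and 100% = median of positive control wells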
CASP6 VEID inh = inhibitors of human caspase-6. P55212. purified caspase-6, Z-VEID-R110 cleavage fluorescence. inhibition, % at 12.5 µM. 350,000 tested, 0.53% active;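 active = mean inhibition across replicates at least about 35%, with every replicate also reaching that limit, limit read from the data; inconclusive = only one of the two criteria met; inactive = neither criterion met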;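 also: 0% = median of neutral control wells and 100% = no fluorescence left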
Target sequence (P55212 24-179 limits assumed): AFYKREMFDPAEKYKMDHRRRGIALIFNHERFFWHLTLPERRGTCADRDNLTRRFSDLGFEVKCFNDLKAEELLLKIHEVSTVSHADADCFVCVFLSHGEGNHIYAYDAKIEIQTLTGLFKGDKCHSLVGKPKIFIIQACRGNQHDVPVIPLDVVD
Target sequence (P55212 194-293 limits assumed): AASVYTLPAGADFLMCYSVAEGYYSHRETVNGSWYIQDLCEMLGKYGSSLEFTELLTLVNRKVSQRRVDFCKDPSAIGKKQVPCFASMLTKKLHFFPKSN
FN deposit inh = fibronectin deposition inhibition. AH1F fibroblasts, Alexa488-fibronectin deposition fluorescence, overnight. inhibition, % at 12.6 µM. 350,000 tested, 0.086% active;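 active = mean inhibition across replicates of 30% or more, regardless of how many single replicates reach that level; inconclusive = mean under 30% yet at least half of replicates reach 30%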;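 also: positive control wells lacked labelled fibronectin entirely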
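Material: AH1F fibroblast monolayer depositing Alexa488-labelled fibronectin into matrix / Amount: 10000 AH1F cells per well / Signal: fluorescence 485/525 nm / Medium: DMEM, 2% serum / Compound: single dose, pinned / Incubation: 1 h cell adhesion before compound, then overnight fibronectin incubation / Reagent: Alexa488-FN, 24 nM final / Read-out: inhibition of fibronectin deposition signal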
CaV13 FRET inh = Disruptors of the CACNA1D IQ motif to Ca2+-dependent inactivation inhibitor domain association, primary screening, Förster resonance energy transfer in intact living …. 340,000 tested, 0.098% active. inhibition, % at 12.3 µM. HEK cells, CFP/YFP FRET ICDI-IQ, plate reader, 10 min; percent FRET-ratio fall versus neutral wells;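 active = mean replicate inhibition of at least 30% and at least 1% of replicates passing that level; inconclusive = only one of the two criteria is met; inactive = neither criterion is met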;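 also: 0% = median of the neutral control wells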
* marks the source's active call; other numbers are inactive results; ? = inconclusive; . = no result given; ! = a repeat was not active. Rows were chosen to be rich in hits. Some 2% of all compounds tested hit in one or more screens of this group.

SMILES	XiGFP reactiv	DENV2 CPE rescue	CASP6 VEID inh	FN deposit inh	CaV13 FRET inh
COc1ccc(-c2ccc3n(c2=O)C[C@@H]2[C@@H](CO)[C@H](C(=O)O)[C@H]3N2C(=O)c2ccccc2F)cc1	0	2	-1	.	.
COC(=O)[C@H]1[C@H](CO)[C@H]2Cn3c(ccc(C4=CCCCC4)c3=O)[C@@H]1N2C(=O)Cc1ccccn1	0	7	-2	.	.
O=C(O)C[C@@H]1CC[C@H]2NC[C@@H](O)COC[C@@H]2O1	0	2	9	3	.
CCCN1[C@@H]2Cn3c(ccc(-c4cccc(OC)c4)c3=O)[C@H]1[C@@H](C(=O)OC)[C@@H]2CO	0	9	0	.	.
C[CH2][Hg][S]c1ccccc1C(=O)O	1	-23	49*	26	-5
CC=Cc1ccc2n(c1=O)C[C@@H]1[C@@H](CO)[C@H](C(=O)N(C)C)N[C@H]21 (mixture of isomers)	1	?	1	.	.
CCCCn1nnnc1C(CCSC)N1CCC(n2c(=O)[nH]c3ccccc32)CC1 (stereo not drawn)	0	15	50*	2	-6
O=C(Cc1cccnc1)N1CCCCN2[C@H](C1)[C@@H](c1ccc(C#CC3CC3)cc1)[C@@H]2CO	.	-3	1	.	.
CN1CCC2(CC1)C(C#N)=C(N)NC(S)=C2C#N	0	13	47*!	3	-5
C[C@@H]1CN([C@H](C)CO)C(=O)c2c(c3ccccc3n2C)-c2ccccc2CO[C@H]1CN(C)C(=O)Oc1ccccc1	0	1	1	-7	.
O=C1NC(=O)N(c2ccccc2F)C(=O)/C1=C/c1ccc(Sc2nc3ccccc3[nH]2)o1	0	-9	60*	-6	-5
CC=Cc1ccc2n(c1=O)C[C@@H]1[C@@H](CO)[C@H](C(=O)OC)[C@H]2N1C(=O)CC1CC1 (mixture of isomers)	1	.	-2	.	.
COC(=O)[C@@H]1[C@@H](CO)[C@@H]2Cn3c(ccc(C4=CCCCC4)c3=O)[C@H]1N2Cc1ccccc1OC	2	24*	1	.	.
O=[N+]([O-])c1cccc(O)c1	.	25*	-2	.	.
O=C(Cc1ccccc1)N1CCCCN2[C@H](C1)[C@H](c1ccc(C#Cc3ccccc3)cc1)[C@@H]2CO	0	-15	3	.	.
Cc1ccccc1-c1ccc([C@H]2[C@@H](CO)N3CCCCN(C(=O)Cc4ccccn4)C[C@H]23)cc1	0	-10	0	.	.
NCCc1ccc(S(N)(=O)=O)cc1	0	6	-1	9	-21
CCCN1[C@@H]2Cn3c(ccc(-c4ccccc4)c3=O)[C@H]1[C@@H](C(=O)OC)[C@@H]2CO	0	7	0	.	.
COc1ccc(-n2nnnc2C(CCc2ccccc2)N2CCC(n3c(=O)[nH]c4ccccc43)CC2)cc1 (stereo not drawn)	0	56*	0	.	-6
CC(=O)OC(C)(C)/C=C/C(=O)C(C)(O)C1[C@H](O)C[C@@]2(C)C3CC=C4C(CC[C@@H](O)C4(C)C)[C@]3(CO)C(=O)C[C@]12C (stereo partly drawn)	1	6	22	-5	-20
Cc1cccc(N2C(=O)/C(=C/N3CCN(C(=O)c4ccco4)CC3)C(=O)NC2=S)c1	.	.	.	.	-6
COc1ccc(/C=C2/C(=O)N(Cc3ccco3)C(=O)N(C(C)C)C2=O)cc1	0	4	78*	.	-6
O=C(O)[C@H]1[C@H](CO)[C@H]2Cn3c(ccc(-c4cccnc4)c3=O)[C@@H]1N2C(=O)Nc1cc(F)ccc1F	0	-1	-1	13	.
O=C1NC(=S)N(c2ccccc2)C(=O)/C1=C/c1ccco1	0	3	95*	-3	-3
Fc1ccccc1CNCCc1c[nH]c2ccccc12	0	32*	-10	2	-2
CCOc1cccc(N2C(=O)/C(=C/c3ccco3)C(=O)NC2=S)c1	0	-2	87*	-10	-3
O=C(Cc1ccccn1)N1CCCCN2[C@H](CO)[C@@H](c3ccc(-c4ccccc4)cc3)[C@@H]2C1	0	-6	-1	.	.
CCc1ccc(N2C(=O)NC(=O)/C(=C/c3cccn3CCOc3ccc(C)cc3)C2=O)cc1	2	4	10	10	-11
CC(C)NC(=O)N1C[C@@H]2N[C@H](C1)C2c1ccccc1 (stereo partly drawn)	0	.	.	-10	.
CC(C)COC(=O)c1ccccc1C(=O)OCC(C)C	.	-18	-2	.	.

Screening data deposited in PubChem by Broad Institute.
